Experimental data reported in ChEMBL document CHEMBL1141626, “Thiosemicarbazones active against Clostridium difficile” (2008).
Converted amounts (≈) assume the structure as drawn.

Tests used:
Assay type in all cases: functional
Clostridioides difficile [1] = experiment: Antimicrobial activity against Clostridium difficile Z176 after 48 hrs
Method in brief: (§1)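 Anaerobes incubated in an anaerobic cabinet for broth MIC determination. Drug-free incubations of the same organisms served as controls. Value is the minimum inhibitory concentration.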

Clostridioides difficile [2] = experiment: Antimicrobial activity against Clostridium difficile Z168 after 48 hrs; method in brief: as §1
Staphylococcus aureus [3] = experiment: (§2) Antimicrobial activity against Staphylococcus aureus H1 after 24 hrs
Method in brief: (§3)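 MIC by dilution in nutrient broth. Anaerobic organisms were incubated in an anaerobic cabinet. Controls were the same organisms incubated without test compound.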

Clostridioides difficile [4] = experiment: Antimicrobial activity against Clostridium difficile Z1578 after 48 hrs; method in brief: as §1
Clostridioides difficile [5] = experiment: Antimicrobial activity against Clostridium difficile Z161 after 48 hrs; method in brief: as §1
Clostridioides difficile [6] = experiment: Antimicrobial activity against Clostridium difficile Z1591 after 48 hrs; method in brief: as §1
Clostridioides difficile [7] = experiment: Antimicrobial activity against Clostridium difficile Z150 after 48 hrs; method in brief: as §1
Clostridioides difficile [8] = experiment: Antimicrobial activity against Clostridium difficile Z175 after 48 hrs; method in brief: as §1
Clostridioides difficile [9] = experiment: Antimicrobial activity against Clostridium difficile Z173 after 48 hrs; method in brief: as §1
Clostridioides difficile [10] = experiment: Antimicrobial activity against Clostridium difficile NCTC 11204 after 48 hrs; conditions: NCTC 11204, 48 h; method in brief: as §1
Clostridioides difficile [11] = experiment: Antimicrobial activity against Clostridium difficile Z1568 after 48 hrs; method in brief: as §1
Staphylococcus aureus [12] = experiment: Antimicrobial activity against Staphylococcus aureus T1 after 24 hrs; method in brief: as §3
Staphylococcus aureus [13] = experiment: Antimicrobial activity against methicillin-resistant Staphylococcus aureus C3 after 24 hrs; method in brief: as §3
[14] = system: Staphylococcus epidermidis; experiment: Antimicrobial activity against Staphylococcus epidermidis NCTC 11047 after 24 hrs; conditions: NCTC 11047, 24 h; method in brief: as §3
Cutibacterium acnes [15] = experiment: Antimicrobial activity against Propionibacterium acnes B5 after 48 hrs; method in brief: as §1
Cutibacterium acnes [16] = experiment: Antimicrobial activity against Propionibacterium acnes C5 after 48 hrs; method in brief: as §3
Cutibacterium acnes [17] = experiment: Antimicrobial activity against Propionibacterium acnes D1 after 48 hrs; method in brief: as §3
[18] = system: Staphylococcus epidermidis; experiment: Antimicrobial activity against Staphylococcus epidermidis RP62A after 24 hrs; method in brief: as §3
Clostridioides difficile [19] = experiment: Antimicrobial activity against Clostridium difficile Z158 after 48 hrs; method in brief: as §1
Cutibacterium acnes [20] = experiment: Antimicrobial activity against Propionibacterium acnes NCTC 737 after 48 hrs; conditions: NCTC 737, 48 h; method in brief: as §3
Clostridioides difficile [21] = experiment: Antimicrobial activity against Clostridium difficile Z177 after 48 hrs; method in brief: as §1
Clostridioides difficile [22] = experiment: Antimicrobial activity against Clostridium difficile Z229 after 48 hrs; method in brief: as §1
Clostridioides difficile [23] = experiment: Antimicrobial activity against Clostridium difficile O27 after 48 hrs; method in brief: as §1
[24] = system: Staphylococcus epidermidis; experiment: Antimicrobial activity against Staphylococcus epidermidis 10 after 24 hrs; method in brief: as §3
[25] = system: Staphylococcus epidermidis; experiment: Antimicrobial activity against Staphylococcus epidermidis 3 after 24 hrs; method in brief: as §3
Acinetobacter sp. [26] = experiment: Antimicrobial activity against Acinetobacter sp.5
Staphylococcus aureus [27] = experiment: Antimicrobial activity against Staphylococcus aureus V1 after 24 hrs; method in brief: as §3
Cutibacterium acnes [28] = experiment: Antimicrobial activity against Propionibacterium acnes C3 after 48 hrs; method in brief: as §3
Staphylococcus aureus [29] = experiment: Antimicrobial activity against epidemic methicillin-resistant Staphylococcus aureus 15 after 24 hrs; method in brief: as §3
[30] = system: Staphylococcus epidermidis; experiment: Antimicrobial activity against Staphylococcus epidermidis 9 after 24 hrs; method in brief: as §3
[31] = system: Staphylococcus epidermidis; experiment: Antimicrobial activity against Staphylococcus epidermidis 4 after 24 hrs; method in brief: as §3
Staphylococcus aureus [32] = experiment: Antimicrobial activity against methicillin-resistant Staphylococcus aureus A1 after 24 hrs; method in brief: as §3
Staphylococcus aureus [33] = experiment: as §2; method in brief: as §3; remark: listed apart in the source
Acinetobacter sp. [34] = experiment: Antimicrobial activity against Acinetobacter sp.4
Cutibacterium acnes [35] = experiment: Antimicrobial activity against Propionibacterium acnes C1 after 24 hrs; method in brief: as §3
Clostridioides difficile [36] = experiment: Antimicrobial activity against Clostridium difficile Z167 after 48 hrs; method in brief: as §1
Clostridioides difficile [37] = experiment: Antimicrobial activity against Clostridium difficile Z179 after 48 hrs; method in brief: as §1
Staphylococcus aureus [38] = experiment: Antimicrobial activity against Staphylococcus aureus K1 after 24 hrs; method in brief: as §3
Candida albicans = experiment: Antimicrobial activity against Candida albicans 1015391

`CCNC(=S)N/N=C/C=C/c1ccc([N+](=O)[O-])o1` gave an MIC (Clostridioides difficile [1]) of 2 µg/mL (≈ 7.45 µM), an MIC (Clostridioides difficile [2]) of 2 µg/mL (≈ 7.45 µM) and an MIC (Staphylococcus aureus [3]) of 16 µg/mL (≈ 59.6 µM). The MIC (Clostridioides difficile [4]) was 1 µg/mL (≈ 3.73 µM), the MIC (Clostridioides difficile [5]) was 0.5 µg/mL (≈ 1.86 µM) and the MIC (Clostridioides difficile [6]) was 1 µg/mL (≈ 3.73 µM). For the same compound, the MIC (Clostridioides difficile [7]) was 4 µg/mL (≈ 14.9 µM), the MIC (Clostridioides difficile [8]) was 0.5 µg/mL (≈ 1.86 µM) and the MIC (Clostridioides difficile [9]) was 8 µg/mL (≈ 29.8 µM). For the same compound, the MIC (Clostridioides difficile [10]) was 4 µg/mL (≈ 14.9 µM), the MIC (Clostridioides difficile [11]) was 1 µg/mL (≈ 3.73 µM) and the MIC (Staphylococcus aureus [12]) was 4 µg/mL (≈ 14.9 µM). For the same compound, the MIC (Staphylococcus aureus [13]) was 4 µg/mL (≈ 14.9 µM), the MIC [14] was 4 µg/mL (≈ 14.9 µM) and the MIC (Cutibacterium acnes [15]) was 8 µg/mL (≈ 29.8 µM). The MIC (Cutibacterium acnes [16]) was 32 µg/mL (≈ 119 µM), the MIC (Cutibacterium acnes [17]) was 4 µg/mL (≈ 14.9 µM) and the MIC [18] was 4 µg/mL (≈ 14.9 µM). The MIC (Clostridioides difficile [19]) was 2 µg/mL (≈ 7.45 µM), the MIC (Cutibacterium acnes [20]) was 4 µg/mL (≈ 14.9 µM) and the MIC (Clostridioides difficile [21]) was 2 µg/mL (≈ 7.45 µM). For the same compound, the MIC (Clostridioides difficile [22]) was 4 µg/mL (≈ 14.9 µM), the MIC (Clostridioides difficile [23]) was 8 µg/mL (≈ 29.8 µM) and the MIC [24] was 4 µg/mL (≈ 14.9 µM). It also gave an MIC [25] of 2 µg/mL (≈ 7.45 µM), an MIC (Acinetobacter sp. [26]) of 128 µg/mL (≈ 477 µM) and an MIC (Staphylococcus aureus [27]) of 2 µg/mL (≈ 7.45 µM). For the same compound, the MIC (Cutibacterium acnes [28]) was 2 µg/mL (≈ 7.45 µM), the MIC (Staphylococcus aureus [29]) was 4 µg/mL (≈ 14.9 µM) and the MIC [30] was 1 µg/mL (≈ 3.73 µM). The MIC [31] was 4 µg/mL (≈ 14.9 µM), the MIC (Staphylococcus aureus [32]) was 2 µg/mL (≈ 7.45 µM) and the MIC (Staphylococcus aureus [33]) was 64 µg/mL (≈ 239 µM). The MIC (Acinetobacter sp. [34]) was 128 µg/mL (≈ 477 µM), the MIC (Cutibacterium acnes [35]) was 8 µg/mL (≈ 29.8 µM) and the MIC (Clostridioides difficile [36]) was 2 µg/mL (≈ 7.45 µM). It also gave an MIC (Clostridioides difficile [37]) of 2 µg/mL (≈ 7.45 µM), an MIC (Staphylococcus aureus [38]) of 4 µg/mL (≈ 14.9 µM) and an MIC (Candida albicans) of 128 µg/mL (≈ 477 µM).
